ChEMBL document CHEMBL2146467, “Generation and exploration of new classes of antitubercular agents: The optimization of oxazolines, oxazoles, thiazolines, thiazoles to imidazo[1,2-a]pyridines and isomeric 5,6-fused scaffolds” (Bioorg Med Chem, 2012)
≈ marks a conversion by molar mass, not a printed value.

Assays:
[1] = system: Mycobacterium tuberculosis; experiment: Antimycobacterial activity against Mycobacterium tuberculosis H37Rv ATCC 27294 culture in GAS media after 7 days by microplate alamar blue assay; assay type: functional; settings: H37Rv ATCC 27294, 168 h
Method in brief: (§1)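 Replicating Mtb H37Rv. The MIC is the concentration that inhibits growth of 90% of organisms. Media by line: GAS is glycerol-alanine-salts. GAST is iron-deficient glycerol-alanine-salts with Tween 80. 7H12 is 7H9 broth base with BSA, casein hydrolysate, catalase and palmitic acid. Values are reported in μM.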

[2] = system: Mycobacterium tuberculosis; experiment: Antimycobacterial activity against Mycobacterium tuberculosis H37Rv ATCC 27294 culture in GAST media after 7 days by microplate alamar blue assay; assay type: functional; settings: H37Rv ATCC 27294, 168 h; method in brief: as §1
[3] = system: Mycobacterium tuberculosis; experiment: Antimycobacterial activity against Mycobacterium tuberculosis H37Rv ATCC 27294 culture in 7H12 media after 7 days by microplate alamar blue assay; assay type: functional; settings: H37Rv ATCC 27294, 168 h; method in brief: as §1
Vero = experiment: Cytotoxicity against african green monkey Vero cells after 72 hrs by CellTiter assay; assay type: cell-based; settings: Chlorocebus sabaeus
[4] = system: Mycobacterium tuberculosis; experiment: microbe, parasite or virus in culture; assay type: functional; settings: H37Rv
[5] = Metabolic stability in Sprague-Dawley rat liver microsomes assessed as compound remaining at 20 uM after 15 mins by LC/MS analysis; assay type: ADME, Microsome; settings: read-out: Stability
[6] = Chemical stability in simulated gastric fluid assessed as compound remaining at 50 uM after 15 mins by LC/MS analysis; assay type: physicochemical; settings: read-out: Stability
[7] = system: Mycobacterium tuberculosis; experiment: Antimycobacterial activity against drug-sensitive Mycobacterium tuberculosis isolate 2 after 14 days; assay type: functional; settings: isolate 2, 336 h
[8] = system: Mycobacterium tuberculosis; experiment: Antimycobacterial activity against isoniazid-,rifampin-,ethambutol-,kanamycin-,paraaminosalicylic acid-resistant Mycobacterium tuberculosis after 14 days; assay type: functional; settings: 336 h

Row | Structure (SMILES) | MIC90 [1] [µM] | MIC90 [2] [µM] | further results
1 | O=C(NC1CCCCC1)[C@@H]1CSC(c2ccccc2)=N1 | 46 (≈ 13.3 µg/mL) | 56 (≈ 16.2 µg/mL) | –
2 | CCOC(=O)c1csc(-c2cccc(Cl)c2Cl)n1 | 41 (≈ 12.4 µg/mL) | 39 (≈ 11.8 µg/mL) | –
3 | CCOC(=O)c1c(-c2ccccc2)nc2ccc(C)cn12 | 55.1 (≈ 15.4 µg/mL) | 41 (≈ 11.5 µg/mL) | –
4 | COc1ccc(-c2ccc(C(=O)OCc3ccccc3)cn2)cc1 | 1.9 (≈ 0.607 µg/mL) | – | MIC90 [3]: 9.5 µM (≈ 3.03 µg/mL)
5 | O=C(OCc1ccccc1)[C@@H]1CSC(c2ccccc2)=N1 | 12.9 (≈ 3.84 µg/mL) | 3.5 (≈ 1.04 µg/mL) | IC50 (Vero): > 128 µM; MIC90 [3]: 11.6 µM (≈ 3.45 µg/mL)
6 | CCOC(=O)c1c(C(F)(F)F)nc2ccccn12 | > 128 | > 128 | –
7 | O=C(OCc1ccccc1)c1cc(-c2ccccc2)on1 | 2.2 (≈ 0.614 µg/mL) | – | MIC90 [4]: 28 µM (≈ 7.82 µg/mL); IC50 (Vero): > 50 µM; MIC90 [3]: 0.8 µM (≈ 0.223 µg/mL)
8 | CCCCCCNC(=O)[C@@H]1CSC(c2ccccc2)=N1 | 23 (≈ 6.68 µg/mL) | 58 (≈ 16.8 µg/mL) | –
9 | CCOC(=O)c1c(-c2ccccc2)nc2ccc(Cl)cn12 | 63.1 (≈ 19 µg/mL) | > 128 | –
10 | COc1ccc(CNC(=O)[C@@H]2CSC(c3ccccc3)=N2)cc1OC | 80 (≈ 28.5 µg/mL) | > 128 | –
11 | CCOC(=O)c1csc(-c2ccc(C)cc2)n1 | 61 (≈ 15.1 µg/mL) | 79 (≈ 19.5 µg/mL) | –
12 | COc1ccc(CNC(=O)c2csc(-c3ccccc3)n2)cc1OC | 58 (≈ 20.6 µg/mL) | 64 (≈ 22.7 µg/mL) | –
13 | COc1ccc(CNC(=O)c2coc(-c3ccccc3)n2)cc1OC | 81 (≈ 27.4 µg/mL) | > 128 | –
14 | CCOC(=O)c1coc(-c2ccccc2)n1 | 19.5 (≈ 4.24 µg/mL) | 7.5 (≈ 1.63 µg/mL) | –
15 | CCOC(=O)c1c(-c2ccccc2)nc2ccccn12 | 86.5 (≈ 23 µg/mL) | 68.2 (≈ 18.2 µg/mL) | –
16 | CCOC(=O)c1n[nH]c(-c2cccc(C)c2)c1N | > 128 | > 128 | –
17 | O=C(OCc1ccccc1)[C@@H]1COC(c2ccccc2)=N1 | 4.9 (≈ 1.38 µg/mL) | 4.4 (≈ 1.24 µg/mL) | remaining at 0.25 h, 20 µM [5]: 2.8%; MIC90 [4]: 63 µM (≈ 17.7 µg/mL); IC50 (Vero): > 128 µM; remaining at 0.25 h, 50 µM [6]: 1.7%; MIC90 [3]: 16.6 µM (≈ 4.67 µg/mL)
18 | CCCCCCNC(=O)[C@@H]1COC(c2ccc(OC(F)(F)F)cc2)=N1 | 31 (≈ 11.1 µg/mL) | > 64 | –
19 | CCOC(=O)c1nc(-c2ccccc2)oc1C | > 128 | 124 (≈ 28.7 µg/mL) | –
20 | CCOC(=O)c1nc(-c2ccccc2)sc1C(C)=O | 63 (≈ 17.3 µg/mL) | 124 (≈ 34.1 µg/mL) | –

Row | Structure (SMILES) | MIC90 [1] [µM] | MIC90 [2] [µM] | further results
21 | COc1ccc(C2=N[C@H](C(=O)NCc3ccc(OC)c(OC)c3)CO2)cc1 | > 128 | > 128 | –
22 | CCOC(=O)c1cc(-c2ccc([N+](=O)[O-])cc2)[nH]n1 | > 128 | > 128 | –
23 | O=C(OCc1ccccc1)c1csc(-c2ccccc2)n1 | 6 (≈ 1.77 µg/mL) | 6.2 (≈ 1.83 µg/mL) | MIC90 [7]: 8.5 µM (≈ 2.51 µg/mL); IC50 (Vero): > 128 µM; MIC90 [8]: 4.2 µM (≈ 1.24 µg/mL); MIC90 [3]: 7.2 µM (≈ 2.13 µg/mL)
24 | COc1cccc(CNC(=O)c2c(C)nc3cc(C)ccn23)c1 | – | – | remaining at 0.25 h, 20 µM [5]: 94%; remaining at 0.25 h, 50 µM [6]: 100%
25 | CCOC(=O)c1cnc2cc(C)c(N)cn12 | > 128 | > 128 | –
26 | Cc1cc2nc(C)c(C(=O)OCc3ccccc3)n2c(C)n1 | 1.1 (≈ 0.325 µg/mL) | – | IC50 (Vero): > 50 µM; MIC90 [3]: 5.3 µM (≈ 1.57 µg/mL)
27 | CCOC(=O)c1csc(-c2cccc(C(F)(F)F)c2)n1 | 59 (≈ 17.8 µg/mL) | 61 (≈ 18.4 µg/mL) | –
28 | CCOC(=O)c1c(-c2ccccc2)nc2cc(C)ccn12 | 55.1 (≈ 15.4 µg/mL) | 71.3 (≈ 20 µg/mL) | –
29 | CCOC(=O)c1c(C)nc2cc(C)ccn12 | 65.1 (≈ 14.2 µg/mL) | 64.1 (≈ 14 µg/mL) | –
30 | CCOC(=O)c1c(C)nc2c(C3CCCN3C)cccn12 (stereo not given) | > 64 | > 64 | –
31 | O=C(NC1CCCCC1)c1csc(-c2ccccc2)n1 | 15 (≈ 4.3 µg/mL) | 15 (≈ 4.3 µg/mL) | remaining at 0.25 h, 20 µM [5]: 3.3%; remaining at 0.25 h, 50 µM [6]: 3.3%
32 | Cc1ccn2c(C(=O)OCc3ccccc3)c(-c3ccccc3)nc2c1 | < 0.195 | – | MIC90 [4]: 21.7 µM (≈ 7.43 µg/mL); IC50 (Vero): > 50 µM; MIC90 [3]: < 0.195 µM
33 | Cc1ccc(Cl)c(OC(=O)c2coc(-c3ccccc3)n2)c1 | – | – | remaining at 0.25 h, 20 µM [5]: 14%; remaining at 0.25 h, 50 µM [6]: 0.9%
34 | CC(C)(C)OC(=O)c1coc(-c2ccccc2)n1 | > 64 | > 64 | remaining at 0.25 h, 20 µM [5]: 42%
35 | CCc1ccccc1OC(=O)c1coc(-c2ccccc2)n1 | – | – | remaining at 0.25 h, 20 µM [5]: 8.5%; remaining at 0.25 h, 50 µM [6]: 2.1%
36 | O=C(NC1CCCCC1)[C@@H]1COC(c2ccc(OC(F)(F)F)cc2)=N1 | 60 (≈ 21.4 µg/mL) | > 64 | –
37 | O=C(Oc1ccccc1)c1coc(-c2ccccc2)n1 | – | – | remaining at 0.25 h, 20 µM [5]: 0.2%; remaining at 0.25 h, 50 µM [6]: 0.2%
38 | CCc1ccccc1COC(=O)c1coc(-c2ccccc2)n1 | – | – | remaining at 0.25 h, 20 µM [5]: 3.2%; remaining at 0.25 h, 50 µM [6]: 3.2%
39 | COc1ccc(CNC(=O)c2c(C)nc3cc(C)ccn23)cc1 | – | – | remaining at 0.25 h, 20 µM [5]: 33.6%; remaining at 0.25 h, 50 µM [6]: 100%
40 | O=C(OCc1ccccc1)c1coc(-c2ccc(F)c([N+](=O)[O-])c2)n1 | – | – | remaining at 0.25 h, 20 µM [5]: 10.9%; remaining at 0.25 h, 50 µM [6]: 0.9%

Row | Structure (SMILES) | MIC90 [1] [µM] | MIC90 [2] [µM] | further results
41 | CO[C@H]1/C=C/O[C@@]2(C)Oc3c(C)c(O)c4c(O)c(c(/C=N/N5CCN(C)CC5)c(O)c4c3C2=O)NC(=O)/C(C)=C\C=C\[C@H](C)[C@H](O)[C@@H](C)[C@@H](O)[C@@H](C)[C@H](OC(C)=O)[C@@H]1C [RIFAMPIN] | 0.09 (≈ 0.0741 µg/mL) | 0.2 (≈ 0.165 µg/mL) | MIC90 [3]: 0.04 µM (≈ 0.0329 µg/mL)
42 | O=C(Oc1ccccc1N1CCOCC1)c1coc(-c2ccccc2)n1 | – | – | remaining at 0.25 h, 20 µM [5]: 5.4%; remaining at 0.25 h, 50 µM [6]: 0.7%
43 | CCOC(=O)c1c(C)nc2ccc(Cl)cn12 | 93.5 (≈ 22.3 µg/mL) | > 101 | –
44 | CCOC(=O)c1c(C)nc2cc(C)cc(C)n12 | > 79.5 | > 72.9 | –
45 | CCOC(=O)c1nc(-c2ccccc2)oc1C(F)(F)F | > 128 | > 128 | –
46 | O=C(NCc1ccccc1)c1coc(-c2ccccc2)n1 | > 65 | 59 (≈ 16.4 µg/mL) | MIC90 [3]: > 40 µM
47 | CCCCCCNC(=O)c1coc(-c2ccccc2)n1 | 22 (≈ 5.99 µg/mL) | 18 (≈ 4.9 µg/mL) | –
48 | O=C(Nc1ccccc1)c1coc(-c2ccccc2)n1 | 11 (≈ 2.91 µg/mL) | 28 (≈ 7.4 µg/mL) | MIC90 [4]: 50 µM (≈ 13.2 µg/mL); IC50 (Vero): > 128 µM
49 | Cc1nc2ncccn2c1C(=O)OCc1ccccc1 | 2.3 (≈ 0.615 µg/mL) | – | IC50 (Vero): > 50 µM; MIC90 [3]: 4.7 µM (≈ 1.26 µg/mL)
50 | O=C(OCc1ccccc1C(F)(F)F)c1coc(-c2ccccc2)n1 | – | – | remaining at 0.25 h, 20 µM [5]: 7.8%; remaining at 0.25 h, 50 µM [6]: 0.8%
51 | CCOC(=O)c1nn(Cc2ccccc2)cc1N | 126 (≈ 30.9 µg/mL) | > 128 | –
52 | O=C(Oc1cccc2c1CCCC2)c1coc(-c2ccccc2)n1 | – | – | remaining at 0.25 h, 20 µM [5]: 14.5%; remaining at 0.25 h, 50 µM [6]: 1.8%
53 | O=C(NC1CCCCC1)c1coc(-c2ccccc2)n1 | 14 (≈ 3.78 µg/mL) | 30 (≈ 8.11 µg/mL) | –
54 | CCCCCCNC(=O)c1csc(-c2ccccc2)n1 | 14 (≈ 4.04 µg/mL) | 60 (≈ 17.3 µg/mL) | remaining at 0.25 h, 20 µM [5]: 18.9%; remaining at 0.25 h, 50 µM [6]: 0.1%
55 | Cc1ccn2c(C(=O)NCc3ccccc3)c(-c3ccccc3)nc2c1 | 0.6 (≈ 0.205 µg/mL) | – | MIC90 [4]: > 50 µM; IC50 (Vero): > 50 µM; MIC90 [3]: 2.9 µM (≈ 0.99 µg/mL)
56 | O=C(OC1CCCCC1)c1coc(-c2ccccc2)n1 | – | – | remaining at 0.25 h, 20 µM [5]: 12.1%; remaining at 0.25 h, 50 µM [6]: 0.5%
57 | O=C(OCc1ccccc1)[C@@H]1COC(c2ccccc2OCc2ccccc2)=N1 | – | – | remaining at 0.25 h, 20 µM [5]: 5.2%; remaining at 0.25 h, 50 µM [6]: 0.8%
58 | O=C(OCc1ccccc1)c1cc(-c2ccccc2)[nH]n1 | 3.5 (≈ 0.974 µg/mL) | > 64 | IC50 (Vero): > 128 µM; MIC90 [3]: > 38 µM
59 | NNC(=O)c1ccncc1 [ISONIAZID] | 0.22 (≈ 0.0302 µg/mL) | – | MIC90 [4]: > 512 µM; IC50 (Vero): > 128 µM; MIC90 [3]: 0.37 µM (≈ 0.0507 µg/mL)
